Source: ChEMBL document CHEMBL4622843, “Synthesis, state-of-the-art NMR-binding and molecular modeling study of new benzimidazole core derivatives as Pin1 inhibitors: Targeting breast cancer” (Bioorg Med Chem, 2020)
Active and inactive are the calls of the source. The calls are words filed in the database; no cut-off is given here.

Tests used:
MCF7 [1] = experiment: Cytotoxicity against human MCF7 cells assessed as reduction in cell viability after 24 hrs by MTT assay; type: functional, cell-based; details: MCF7, 24 h
[2] = target: Peptidyl-prolyl cis-trans isomerase NIMA-interacting 1 (Homo sapiens) (UniProt Q13526); experiment: Binding affinity to recombinant human 15N-labelled N-terminal 6His-tagged Pin1 expressed in Escherichia coli BL21 (DE3) cells at 1:10 ratio of protein to compound by 2D 15N-1H HSQC NMR spectroscopy
In short: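 Pin1 and compound at a 1:10 protein:compound ratio, compound partially dissolved in 95% buffer/5% DMSO. A reference HSQC spectrum was recorded with DMSO only and compared with ligand-containing spectra.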

[3] = Solubility of the compound in 95% PBS buffer/5% DMSO; type: physicochemical
MCF7 [4] = experiment: Induction of apoptosis in human MCF7 cells assessed as early apoptotic cells at 10 mg/ml after 24 hrs by AnnexinV-FITC/propidium iodide staining based flow cytometry analysis (reference value: 0.41%); type: functional
MCF7 [5] = experiment: Induction of apoptosis in human MCF7 cells assessed as late apoptotic cells at 10 mg/ml after 24 hrs by AnnexinV-FITC/propidium iodide staining based flow cytometry analysis (reference value: 0.19%); type: functional
MCF7 [6] = experiment: Induction of apoptosis in human MCF7 cells assessed as necrotic cells at 10 mg/ml after 24 hrs by AnnexinV-FITC/propidium iodide staining based flow cytometry analysis (reference value: 0.44%); type: functional
MCF7 [7] = experiment: Cell cycle arrest in human MCF7 cells assessed as accumulation at G0/G1 phase at 10 mg/ml after 24 hrs by Annexin V-FITC/propidium iodide staining based flow cytometry (reference value: 56.38%); type: functional
MCF7 [8] = experiment: Cell cycle arrest in human MCF7 cells assessed as accumulation at S phase at 10 mg/ml after 24 hrs by Annexin V-FITC/propidium iodide staining based flow cytometry (reference value: 38.15%); type: functional
MCF7 [9] = experiment: Cell cycle arrest in human MCF7 cells assessed as accumulation at G2/M phase at 10 mg/ml after 24 hrs by Annexin V-FITC/propidium iodide staining based flow cytometry (reference value: 5.47%); type: functional
MCF7 [10] = experiment: Cell cycle arrest in human MCF7 cells assessed as accumulation at PreG1 phase at 10 mg/ml after 24 hrs by Annexin V-FITC/propidium iodide staining based flow cytometry (reference value: 1.04%); type: functional

Peptidyl-prolyl cis-trans isomerase NIMA-interacting 1 (Homo sapiens), sequence (Q13526 whole entry): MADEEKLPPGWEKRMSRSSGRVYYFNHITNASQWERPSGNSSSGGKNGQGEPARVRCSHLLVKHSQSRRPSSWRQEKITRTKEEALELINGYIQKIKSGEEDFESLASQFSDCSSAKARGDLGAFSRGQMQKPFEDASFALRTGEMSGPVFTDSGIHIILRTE

SMILES	IC50 (MCF7 [1]) [µM]	also measured
Cc1cc2nc(CSC(=S)N3CCCCC3)[nH]c2cc1C	9.55	Activity [2]: Active; solubility [3]: Soluble
S=C(SCc1nc2cc(Cl)c(Cl)cc2[nH]1)N1CCCCC1	42.8	
COc1ccc(N2CCN(C(=S)SCc3nc4cc(C)c(C)cc4[nH]3)CC2)cc1	46	
Clc1cccc(N2CCN(CCCSc3nc4cc(Cl)ccc4[nH]3)CC2)c1	61.4	
COc1ccc(N2CCN(CCCSc3nc4cc(Cl)ccc4[nH]3)CC2)cc1	38.5	
CCOc1ccccc1N1CCN(CCCSc2nc3cc(Cl)ccc3[nH]2)CC1	27.7	
CN1CCN(CCCSc2nc3cc(Cl)ccc3[nH]2)CC1	13.9	
S=C(SCc1nc2cc(Cl)c(Cl)cc2[nH]1)N1CCOCC1	5.7	Activity [2]: Active; solubility [3]: Soluble
CCN(CC)C(=S)SCc1nc2cc(Cl)c(Cl)cc2[nH]1	12.6	
c1ccc2[nH]c(SCCCN3CCOCC3)nc2c1	82.9	
CN1CCN(CCCSc2nc3ccccc3[nH]2)CC1	77.9	
Clc1cccc(N2CCN(CCCSc3nc4ccccc4[nH]3)CC2)c1	54.6	
CN1CCN(C(=S)SCc2nc3cc(Cl)c(Cl)cc3[nH]2)CC1	30.5	
CCOc1ccccc1N1CCN(C(=S)SCc2nc3cc(C)c(C)cc3[nH]2)CC1	5.58	Activity (MCF7 [4]): 7.36%; Activity (MCF7 [5]): 17.01%; Activity (MCF7 [6]): 2.91%; Activity (MCF7 [7]): 39.72%; Activity (MCF7 [8]): 32.42%; Activity (MCF7 [9]): 27.86%; Activity (MCF7 [10]): 27.28%
COc1ccc(N2CCN(C(=S)SCc3nc4cc(Cl)c(Cl)cc4[nH]3)CC2)cc1	19.9	
ClCCCSc1nc2cc(Cl)ccc2[nH]1	24.1	
CCOc1ccccc1N1CCN(CCCSc2nc3ccccc3[nH]2)CC1	32.7	
COc1ccc(N2CCN(CCCSc3nc4ccccc4[nH]3)CC2)cc1	6.84	Activity [2]: Active; solubility [3]: Soluble
CCOc1ccccc1N1CCN(C(=S)SCc2nc3cc(Cl)c(Cl)cc3[nH]2)CC1	16.2	
c1ccc2[nH]c(SCCCN3CCNCC3)nc2c1	91.7	
